Source: PubChem BioAssay
KCNK3 inh: human KCNK3 channel inhibition, primary screen. 0.84% of 340,000 active. AID 602410. B-score at 10 µM. CHO-KCNK3 thallium flux, FluxOR fluorescence; hits give low values;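 active = B-score under library mean minus 4 SD, starting fluorescence ratio at most library mean plus 5 SD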;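 note: more negative B-score means stronger inhibition of thallium flux through KCNK3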
KCNK9 block: human KCNK9 channel inhibition. Q9NPC2. HEK293 KCNK9, FluxOR thallium flux fluorescence; hits give low values. B-score at 10 µM. 1.2% of 310,000 active;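 active = ratio B-score over 3 SD below the library mean, with starting fluorescence within 5 SD of its mean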;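 note: negative B-score means less thallium flux so channel inhibition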
Target sequence (Q9NPC2 whole entry, looked up): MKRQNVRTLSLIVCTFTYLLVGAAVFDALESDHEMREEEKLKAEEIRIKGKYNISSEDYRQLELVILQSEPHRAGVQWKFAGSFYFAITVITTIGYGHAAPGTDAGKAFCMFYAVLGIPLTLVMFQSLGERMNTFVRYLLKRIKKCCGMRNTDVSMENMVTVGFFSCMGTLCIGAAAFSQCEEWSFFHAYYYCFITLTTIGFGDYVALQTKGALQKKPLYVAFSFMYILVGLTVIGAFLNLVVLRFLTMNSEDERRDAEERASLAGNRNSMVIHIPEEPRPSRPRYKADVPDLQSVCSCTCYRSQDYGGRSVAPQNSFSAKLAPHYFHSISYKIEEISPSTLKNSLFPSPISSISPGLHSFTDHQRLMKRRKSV
KCNQ1 inh: inhibitors of human KCNQ1 potassium channel; AID 2642; 1.3% of 310,000 active; B-score at 10 µM; CHO-K1 KCNQ1, FluxOR thallium flux fluorescence; hits give high values;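 active = compounds whose thallium flux B-score, printed positive for inhibition, exceeds three library SD while starting fluorescence stays within three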;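 note: channel opened by potassium depolarization with thallium stimulus after 20 min compound exposure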
hERG protect: shields human hERG channel from block by proarrhythmic agents | CHO-hERG, FluxOR thallium flux, dofetilide IC70 present | activation (rescue from dofetilide block), less the hit threshold, % at 10 µM | 0.51% of 310,000 active;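 active = activation above the mean of controls blocked by dofetilide plus 5 SD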;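 note: thallium influx through hERG after potassium depolarization seen as dye fluorescence rise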
KCNQ1 pot: human KCNQ1 channel potentiation or activation. CHO-K1 KCNQ1, thallium flux FluxOR fluorescence; hits give high values. B-score at 10 µM. 0.35% of 310,000 active;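 active = fluorescence ratio B-score, a plate-corrected score, at least three library SD, with initial intensity B-score within 5 SD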
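Test system: CHO-K1 cells stably expressing KCNQ1 / Medium: assay buffer / Also added: depolarizing K+/Tl+ stimulus, K2SO4 and Tl2SO4 each 12.5 mM in 5x stock / Incubation: 90 min dye loading and 20 min compound exposure, both at room temperature / Signal: thallium influx via FluxOR fluorescence, kinetic imaging / Evaluation: B score of baseline-normalized fluorescence ratio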
Kir21 block: inhibitors of mouse Kir2.1 inward-rectifier potassium channel; P35561; HEK293-Kir2.1, FluxOR thallium flux fluorescence; hits give low values; B-score at 10 µM; 0.85% of 310,000 active;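 active = fluorescence ratio B-score at or below minus 3 SD of library scores, with starting-brightness B-score within 2 SD, cut at about -4.2 in these data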;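 note: channel flux triggered by added potassium and thallium sulfate stimulus; B-score of peak minus minimum fluorescence over baseline after thallium stimulus; more negative B-score means stronger Kir2.1 block with less thallium influx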
Starred values were filed as active, the others as inactive; i = inactive; . = not tested or not shown. Rows were chosen to be rich in hits. Some 3.7% of all compounds tested hit in one or more screens of this group.

SMILES | KCNK3 inh | KCNK9 block | KCNQ1 inh | hERG protect | KCNQ1 pot | Kir21 block
CCCCNc1c(-c2ccc(SC(C)CC)c(OC)c2)nc2ccc(C)cn12 (stereo unspecified) | i | i | 8* | -10 | i | 1.8
O=C(CCNC(=O)c1ccc([N+](=O)[O-])cc1)Nc1cccc(S(=O)(=O)N2CCCCCC2)c1 | i | . | . | . | . | .
O=CC(O)C1OC(=O)C(O)C1O (stereo unspecified) | i | . | . | . | . | .
Cc1[nH]n2c(=O)cc(C(C)(C)C)nc2c1-c1ccccc1 | i | i | i | 8.6* | 15* | -1.5
CCC(C)[C@H]1COCCS(=O)(=O)N1Cc1ccc(Br)cc1 (stereo partly specified) | i | i | i | -12 | i | -2.1
O=C(COC(=O)c1cccc2ccccc12)Nc1cccnc1Cl | i | i | i | -4 | i | 0.56
Cc1ccccc1NC(=O)Cn1nnc2ccccc21 | i | i | i | -1 | i | 1.6
CCOC(=O)c1cnc(SC)nc1Sc1ccccc1Cl | i | i | 6* | -10 | i | -0.75
COc1ccccc1C1(O)C(=O)Nc2ccccc21 (stereo unspecified) | i | i | i | 1 | i | 0.06
CC1CCCC(n2c(=S)[nH]c3ccccc3c2=O)C1C (stereo unspecified) | i | i | i | 0 | 41* | 1.1
COc1cc(/C=N/NC(=O)CN2CCCCC2)ccc1OCc1ccc(Br)cc1 | i | i | i | -20 | i | -6.6*
Nc1cc(C(=O)c2cccs2)ccc1Cl | i | -6.8* | i | -4 | i | -0.01
S=C(Nc1ccccc1)Nc1ccc(Br)cc1 | i | i | 6* | -11 | i | -0.38
COc1ccc(C(CCNCc2ccc(F)cc2)c2ccc(F)cc2)cc1 (stereo unspecified) | i | i | i | -15 | i | -5*
CCOC(=O)C(=Cc1cc(=O)c(OC)co1)C(=O)OCC | i | i | i | -1 | 10* | -7.3*
Cc1[nH]n2c(=O)cc(-c3ccc([N+](=O)[O-])cc3)nc2c1-c1ccccc1 | i | i | 7* | -8 | i | -0.14
CCc1sc(C(=O)NNC(=O)c2cncc(Br)c2)cc1C | i | . | . | . | . | .
O=C(CSc1nnc2scc(-c3ccccc3)n12)c1ccc2c(c1)OCCO2 | i | i | i | -6 | i | -0.53
CC(OC(=O)c1nc(Cl)ccc1Cl)C(=O)c1ccccc1 (stereo unspecified) | i | i | i | -10 | i | -0.82
COc1cccc2cc(C(C)N(CCCN3CCOCC3)C(=S)Nc3c(C)cccc3C)oc12 (stereo unspecified) | i | i | i | -8 | i | 1.6
O=C(O)CC1(CC(=O)N2CCOCC2)CCCC1 | i | i | i | -8 | i | -0.98
Cc1ccc(NS(=O)(=O)c2ccc3c(c2)CCN3C(=O)CCC(=O)O)cc1Cl | i | i | i | -6 | i | 0.05
Cc1ccc(NS(=O)(=O)c2cc([N+](=O)[O-])ccc2NNC(=S)Nc2cccc(Cl)c2)c(C)c1 | i | i | 6* | -17 | i | -2.5
COc1cc(NC(=O)CN(C)S(=O)(=O)c2ccc3c(c2)CC(C)N3C(C)=O)cc(OC)c1 (stereo unspecified) | i | i | i | -11 | i | 0.59
CCOC(=O)C1NC(=O)CC1c1ccccc1 (stereo unspecified) | i | i | i | -9 | i | -0.47
SMILES | KCNK3 inh | KCNK9 block | KCNQ1 inh | hERG protect | KCNQ1 pot | Kir21 block
CC1(C2CCCC2)NC(=O)NC1=O (stereo unspecified) | i | . | . | . | . | .
COC(=O)C1=C(C(=O)OC)[C@@H]2N(Cc3ccccc3)c3ccccc3[C@@]23C[C@@H](C(=O)OC)N(C(=O)CC(C)C)C3=N1 | i | -7.9* | i | -4 | i | -0.41
CN(C)CCN1C(=O)C2C(C(=O)Nc3cc(Cl)cc(Cl)c3)C3C=CC2(O3)C1C(=O)NC1CCCCC1 (stereo unspecified) | i | i | i | -12 | i | -1.8
O=C(CCCN1C(=O)/C(=C/c2ccc(F)cc2)SC1=S)NCCCn1ccnc1 | i | i | i | -14 | i | -4.7*
CCCOc1ccc(C(C(=O)OCCN(CC)CC)c2ccccc2)cc1 (stereo unspecified) | i | i | i | -8 | i | -0.79
CCCCN(CCCC)C(=S)NC(=O)c1ccccc1Cl | i | i | i | 65* | 57* | 0.41
COc1ccccc1N1C(=O)C2C(C(=O)c3ccccc3)=NN(c3ccc(C)cc3)C2C1=O (stereo unspecified) | i | i | 6* | -10 | i | 0.2
Cc1ccc(-n2ncc3c2CC(C)(C)CC3NC(=O)CCN2CCCO2)cc1 (stereo unspecified) | i | i | i | -7 | i | -0.54
CNC(=O)c1c(NC(=O)c2nc3ccccc3s2)sc2c1CCC2 | i | -7.8* | 8* | -19 | i | 0.01
COc1ccccc1C(=O)NC(=S)NNC(=O)c1sc2ccccc2c1Cl | i | i | i | 86* | 46* | 0.39
COc1ccc(-c2nc(-c3ccccc3)c(-c3cc([N+](=O)[O-])ccc3C)[nH]2)cc1O | i | -10* | 7* | -5 | i | 1.4
O=C(COC(=O)c1ccc(Br)o1)NCc1ccccc1Cl | i | . | . | . | . | .
CN1C[C@@H]2[C@@H]3C(=O)N(C)C(=O)[C@@H]3[C@](C)(C1=O)N2C(=O)c1ccc(F)cc1 | i | . | . | . | . | .
Cn1c(=O)c2c(ncn2CC(=O)Nc2nnc(Cc3ccccc3)s2)n(C)c1=O | i | i | i | -2 | i | -0.88
Cc1ccc2[nH]c3c(c2c1)CCCC3NCCO (stereo unspecified) | i | i | i | -9 | i | -0.84
O=C(CCN1CCOCC1)Nc1ccccc1 | i | i | i | 5.1* | i | -0.7
COc1ccc(OC)c(S(=O)(=O)NCc2csc(-c3ccccc3)n2)c1 | i | i | i | -6 | i | -4.2*
COC(=O)C1=C(C(=O)OC)[C@@H]2N(C)c3ccccc3[C@@]23C[C@@H](C(=O)OC)N(C(=O)c2ccc(Br)cc2)C3=N1 | i | i | i | -8 | 30* | -2.4
CC1CC(C)CN(CCCNC(=O)c2cc3c(s2)-c2ccccc2OC3)C1 (stereo unspecified) | i | i | 6* | -13 | i | -2.5
